Measured values as given in ChEMBL document CHEMBL1177638, “Synthesis of pyrrolo[3,2-h]quinolinones with good photochemotherapeutic activity and no DNA damage” (Bioorg Med Chem, 2010).
pIC50: −log10 of the molar value. Calls of active or inactive are those of the source. The calls are words filed in the database; no cut-off is given here.

Key:
[1] = Phototoxicity against human sNCTC-2544 cells irradiated with 3.75 J/cm'2 after 72 hrs by MTT assay; format: functional, cell-based; details: NCTC-2544, light or radiation study
Procedure, shortened: (§1)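 Cells were seeded at 8 × 10³ and preincubated 18 h at 37 °C, 5% CO₂. Jurkat and K-562 grew in RPMI-1640, MCF-7 and NCTC-2544 in DMEM, and LoVo in Ham's F12, all with 10% FBS plus penicillin and streptomycin. Compounds in DMSO were diluted in HBSS, pH 7.2 (range 20–0.31; DMSO ≤1%) and applied 30 min at 37 °C. Wells were then UV-A irradiated (365 nm; 2.5 or 3.75 J/cm²), medium was replaced, and MTT was read after 72 h.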

[2] = system: Jurkat; test: Phototoxicity against human Jurkat cells irradiated with 2.5 J/cm'2 after 72 hrs by MTT assay; format: functional, cell-based; details: light or radiation study; procedure, shortened: as §1
[3] = system: K562; test: Phototoxicity against human K562 cells irradiated with 2.5 J/cm'2 after 72 hrs by MTT assay; format: functional, cell-based; details: K562, light or radiation study; procedure, shortened: as §1
[4] = system: LoVo; test: Phototoxicity against human LoVo cells irradiated with 3.75 J/cm'2 after 72 hrs by MTT assay; format: functional, cell-based; details: light or radiation study; procedure, shortened: as §1
[5] = system: K562; test: Phototoxicity against human K562 cells irradiated with 3.75 J/cm'2 after 72 hrs by MTT assay; format: functional, cell-based; details: K562, light or radiation study; procedure, shortened: as §1
[6] = system: Jurkat; test: Phototoxicity against human Jurkat cells irradiated with 3.75 J/cm'2 after 72 hrs by MTT assay; format: functional, cell-based; details: light or radiation study; procedure, shortened: as §1
[7] = system: MCF7; test: Phototoxicity against human MCF7 cells irradiated with 2.5 J/cm'2 after 72 hrs by MTT assay; format: functional, cell-based; details: MCF7, light or radiation study; procedure, shortened: as §1
[8] = Phototoxicity against human sNCTC-2544 cells irradiated with 2.5 J/cm'2 after 72 hrs by MTT assay; format: functional, cell-based; details: NCTC-2544, light or radiation study; procedure, shortened: as §1
[9] = system: LoVo; test: Phototoxicity against human LoVo cells irradiated with 2.5 J/cm'2 after 72 hrs by MTT assay; format: functional, cell-based; details: light or radiation study; procedure, shortened: as §1
[10] = system: MCF7; test: Phototoxicity against human MCF7 cells irradiated with 3.75 J/cm'2 after 72 hrs by MTT assay; format: functional, cell-based; details: MCF7, light or radiation study; procedure, shortened: as §1
[11] = system: Nucleic Acid; test: Binding affinity to salmon testes DNA assessed as intercalation by linear dichroism experiment; format: nucleic-acid assay; details: Salmonidae
Procedure, shortened: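 Salmon testes DNA was mixed with compound at [Drug]/[DNA] ratios of 0, 0.02 and 0.04 in 10 mM phosphate buffer, pH 7.2. Samples were oriented in a rotating cylindrical flow cuvette (0.14 cm path, 800 rpm), and linear dichroism spectra were recorded over roughly 250–450 nm.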

[12] = system: Jurkat; test: Induction of apoptosis in human Jurkat cells assessed as induction of loss of membrane potential at 1 uM after 2 hrs post-irradiation with 20 J/cm'2 by flow cytometry; format: functional
Procedure, shortened: (§2)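 Irradiated Jurkat cells treated with compound were collected 2 and 4 h after irradiation and resuspended in HBSS containing JC-1. Green (FL1) and orange (FL2) fluorescence were read by flow cytometry, with at least 10,000 events per sample. Values are mean ± SD of at least three independent experiments.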

[13] = system: Jurkat; test: Cell cycle arrest in human Jurkat cells assessed as accumulation in G2/M phase at 1 uM irradiated with 25 J/cm'2 after 24 hrs by flow cytometry
[14] = system: Jurkat; test: Induction of apoptosis in human Jurkat cells assessed as phosphatidylserine esposure after 2 hrs using annexin-V FITC and PI staining by flow cytometry; format: functional, cell-based
Procedure, shortened: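 Jurkat cells (100,000) were irradiated (2.5 J/cm²) with compound present and centrifuged 30 min, 1 h or 2 h later. They were stained with Annexin V-FITC/PI for 15 min in the dark, and FITC (FL1) and PI (FL3) were read by flow cytometry, with at least 10,000 events. Cells were classed as intact, early apoptotic, late apoptotic/necrotic or necrotic. Values are the mean of three experiments.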

[15] = system: Jurkat; test: Induction of apoptosis in human Jurkat cells assessed as increase in mitochondrial ROS production at 1 uM after 6 hrs post-irradiation with 2.5 J/cm'2 by FACS analysis; format: functional
Procedure, shortened: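 Jurkat cells were irradiated (2.5 J/cm²) with compound present and collected 6 h later. They were resuspended in HBSS with hydroethidine and DCFDA (2.5 and 5, respectively) and held at 37 °C for 15 or 30 min. Flow cytometry used 488 nm excitation, reading 620 nm for HE and 530 nm for DCF, with at least 10,000 events. Values are mean ± SD, three independent experiments.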

[16] = system: Jurkat; test: Induction of lipid peroxidation in human Jurkat cells irradiated with 2.5 J/cm'2 assessed as increase in malondialdehyde production after 24 hrs by TBARS assay relative to untreated control; format: functional, cell-based
Procedure, shortened: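 Jurkat cells (500,000) were irradiated (2.5 J/cm²) with compound present and incubated 24 h. Supernatant was kept with BHT, and cells were lysed in 1% SDS, with protein measured by the Peterson method. Malondialdehyde was measured by thiobarbituric acid reaction (fluorescence, 553 nm) against a 1,1,3,3-tetraethoxypropane standard curve. Results are given as nmol TBARS normalized to protein.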

[17] = system: Jurkat; test: Induction of apoptosis in human Jurkat cells assessed as induction of loss of membrane potential at 1 uM after 4 hrs post irradiation with 20 J/cm'2 using JC1 staining by FACS; format: functional; procedure, shortened: as §2
[18] = system: Jurkat; test: Induction of apoptosis in human Jurkat cells assessed as induction of loss of membrane potential at 1 uM after 2 hrs post-irradiation with 20 J/cm'2 using JC1 staining by FACS; format: functional; procedure, shortened: as §2
[19] = system: Jurkat; test: Induction of apoptosis in human Jurkat cells assessed as increase in mitochondrial ROS production at 2.5 uM after 6 hrs post-irradiation with 2.5 J/cm'2 by FACS analysis; format: functional
Procedure, shortened: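 Jurkat cells were collected 6 h after UV-A irradiation (2.5 J/cm²) with the compound and resuspended in HBSS with hydroethidine 2.5 µM or DCFDA 5 µM. They were incubated at 37 °C for 15 or 30 min. Flow cytometry used 488 nm excitation, with emission at 620 nm (HE) or 530 nm (DCF), acquiring ≥10,000 events. Values are means ± SD of three independent experiments.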

[20] = system: Jurkat; test: Cell cycle arrest in human Jurkat cells assessed as accumulation in subG1 phase at 1 uM irradiated with 20 J/cm'2 after 24 hrs by flow cytometry; format: functional
Procedure, shortened: (§3)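 Exponentially growing Jurkat cells (5 × 10⁵) were irradiated with compound present. Drug was removed, and cells were kept 24 h in RPMI-1640, fixed in ice-cold 70% ethanol, and treated overnight with RNAse (10 KU/mL) in PBS. Cells were stained with propidium iodide and run on a flow cytometer, with DNA content reported as the fraction of cells in each cycle phase.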

[21] = system: Jurkat; test: Induction of apoptosis in human Jurkat cells assessed as lysosomal dysfunction at 1 uM after 4 hrs post-irradiation with 2.5 J/cm'2 using acridine orange dye by flow cytometry; format: functional
Procedure, shortened: (§4)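 Jurkat cells were irradiated (2.5 J/cm²) with compound present and collected at 2 and 4 h. They were resuspended in RPMI-1640 containing acridine orange, and the percentage of red-fluorescent cells (intact lysosomes) was scored by flow cytometry. Values are mean ± SD of at least three independent experiments.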

[22] = system: Jurkat; test: Induction of apoptosis in human Jurkat cells assessed as lysosomal dysfunction at 1 uM after 2 hrs post-irradiation with 2.5 J/cm'2 using acridine orange dye by flow cytometry; format: functional; procedure, shortened: as §4
[23] = system: Jurkat; test: Cell cycle arrest in human Jurkat cells assessed as accumulation in S phase at 1 uM irradiated with 20 J/cm'2 after 24 hrs by flow cytometry; format: functional; procedure, shortened: as §3
[24] = system: Jurkat; test: Induction of apoptosis in human Jurkat cells assessed as induction of loss of membrane potential at 1 uM after 4 hrs post-irradiation with 20 J/cm'2 by flow cytometry; format: functional; procedure, shortened: as §2
[25] = system: Jurkat; test: Cell cycle arrest in human Jurkat cells assessed as accumulation in G1 phase at 1 uM irradiated with 25 J/cm'2 after 24 hrs by flow cytometry

Structure (SMILES)	pIC50 [1]	pIC50 [2]	pIC50 [3]	pIC50 [4]	pIC50 [5]	pIC50 [6]	pIC50 [7]	pIC50 [8]	pIC50 [9]	pIC50 [10]	other results
CCOC(=O)c1cc2c([nH]1)-c1[nH]c(=O)c(S(=O)(=O)c3ccccc3)cc1CC2	5.14	5.46	5.21	5.34	5.28	5.60	5.21	5.03	5.26	5.37	–
O=c1[nH]c2c(cc1S(=O)(=O)c1ccccc1)CCc1ccn(S(=O)(=O)c3ccccc3)c1-2	< 4.70	< 4.70	< 4.70	< 4.70	< 4.70	< 4.70	< 4.70	< 4.70	< 4.70	< 4.70	–
N#Cc1cc2c([nH]c1=O)-c1c(ccn1S(=O)(=O)c1ccccc1)CC2	< 4.70	< 4.70	< 4.70	< 4.70	< 4.70	< 4.70	< 4.70	< 4.70	< 4.70	< 4.70	–
O=c1[nH]c2c(cc1S(=O)(=O)c1ccccc1)CCc1ccn(Cc3ccccc3)c1-2	5.26	5.89	5.32	5.66	5.48	5.96	5.40	5.12	5.59	5.77	–
Cn1ccc2c1-c1[nH]c(=O)c(S(=O)(=O)c3ccccc3)cc1CC2	< 4.70	< 4.70	< 4.70	< 4.70	< 4.70	< 4.70	< 4.70	< 4.70	< 4.70	< 4.70	–
COc1ccc(Cn2ccc3c2-c2[nH]c(=O)c(S(=O)(=O)c4ccccc4)cc2CC3)cc1	5.57	5.80	5.51	5.70	5.60	5.92	5.38	5.37	5.55	5.74	–
CCOC(=O)c1cc2c(n1Cc1ccccc1)-c1[nH]c(=O)c(S(=O)(=O)c3ccccc3)cc1CC2	6.00	6.10	6.05	6.10	6.22	6.22	6.05	5.96	6.05	6.10	Activity [11]: inactive; Activity [12]: 24.26%; Activity [13]: 7.2%; Activity [14]: Active; Activity [15]: 24.4%; Activity [16]: Dose-dependent effect; Activity [17]: 32.82%; Activity [18]: 75.74%; Activity [19]: Active; Activity [20]: 68.5%; Activity [21]: 55.82%; Activity [22]: 29.76%; Activity [23]: 8.2%; Activity [24]: 67.18%; Activity [25]: 16.1%
CCOC(=O)c1cc2c(n1Cc1ccc(C)cc1)-c1[nH]c(=O)c(S(=O)(=O)c3ccccc3)cc1CC2	5.66	5.82	5.89	6.00	6.00	5.92	5.77	5.57	5.80	5.85	–
O=c1[nH]c2c(cc1S(=O)(=O)c1ccccc1)CCc1cc[nH]c1-2	< 4.70	< 4.70	< 4.70	< 4.70	< 4.70	< 4.70	< 4.70	< 4.70	< 4.70	< 4.70	–
CCOC(=O)c1cc2c(n1Cc1ccc(OC)cc1)-c1[nH]c(=O)c(S(=O)(=O)c3ccccc3)cc1CC2	5.80	6.10	6.00	6.00	6.05	6.15	5.80	5.72	5.96	5.89	Activity [11]: inactive; Activity [12]: 44.43%; Activity [13]: 6.6%; Activity [14]: Active; Activity [15]: 79.08%; Activity [16]: Dose-dependent effect; Activity [17]: 25.86%; Activity [18]: 55.57%; Activity [19]: Active; Activity [20]: 74.7%; Activity [21]: 63.16%; Activity [22]: 58.5%; Activity [23]: 6.1%; Activity [24]: 47.07%; Activity [25]: 12.6%
O=c1[nH]c2c(cc1S(=O)(=O)c1ccccc1)CCc1ccn(-c3ccccc3)c1-2	< 4.70	< 4.70	< 4.70	< 4.70	< 4.70	< 4.70	< 4.70	< 4.70	< 4.70	< 4.70	–
Cc1ccc(Cn2ccc3c2-c2[nH]c(=O)c(S(=O)(=O)c4ccccc4)cc2CC3)cc1	5.59	5.80	5.57	5.64	5.62	5.92	5.42	5.48	5.57	5.62	–
